Data as given in ChEMBL document CHEMBL1134414, “Synthesis, antitumor cytotoxicity, and DNA-binding of novel N-5,2-di(omega-aminoalkyl)-2,6-dihydropyrazolo[3,4,5-kl]acridine-5-carboxamides” (J Med Chem, 2001).

Columns and labels:
HT-29 = assay: Concentration required to inhibit cell growth by 50% in vitro against Human colon adenocarcinoma cell line; type: functional, cell-based
In short: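 HT29 cells seeded at 2.5×10^4 cells/mL and exposed to drug continuously for 144 h. Assays run in triplicate.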

Nucleic Acid = assay: Apparent equilibrium constant for binding to calf thymus DNA by competitive displacement fluorometric assay; type: functional; settings: Bos taurus

Structure (SMILES)	IC50 (HT-29)	K app (Nucleic Acid)
COc1ccc2c(c1)-c1nn(CCCN(C)C)c3ccc(C(=O)NCCN(C)C)c(c13)N2	490 nM	–
O=C1c2c(O)ccc(O)c2C(=O)c2c(NCCNCCO)ccc(NCCNCCO)c21	–	3.41e+08 M⁻¹
CN(C)CCNC(=O)c1ccc2c3c(c4cc(O)ccc4nc13)NN2CCN1CCCC1	910 nM	–
CN(C)CCNC(=O)c1ccc2c3c(c4cc([N+](=O)[O-])ccc4nc13)NN2CCN1CCCC1	360 nM	–
COc1ccc2c(c1)-c1nn(CCN(C)C)c3ccc(C(=O)NCCN(C)C)c(c13)N2	120 nM	–
O=C(NCCNCCO)c1ccc2c3c(c4ccccc4nc13)NN2CCN1CCCCC1	560 nM	–
CN(C)CCNC(=O)c1ccc2c3c(c4cc([N+](=O)[O-])ccc4nc13)NN2CCN(C)C	3.9 nM	–
CN(C)CCNC(=O)c1ccc2c3c(c4ccccc4nc13)NN2CCN1CCCCC1	210 nM	–
CN(C)CCNC(=O)c1ccc2c3c(c4cc([N+](=O)[O-])ccc4nc13)NN2CCN1CCCCC1	31 nM	–
COc1ccc2c(c1)-c1nn(CCN3CCCC3)c3ccc(C(=O)NCCN(C)C)c(c13)N2	400 nM	–
O=C(NCCN1CCCCC1)c1ccc2c3c(c4ccccc4nc13)NN2CCN1CCCCC1	450 nM	–
COc1ccc2c(c1)-c1nn(CCN3CCCCC3)c3ccc(C(=O)NCCN(C)C)c(c13)N2	260 nM	–
O=C(NCCNCCO)c1ccc2c3c(c4ccccc4nc13)NN2CCN1CCCC1	1700 nM	–
CN(C)CCNC(=O)c1ccc2c3c(c4cc(N)ccc4nc13)NN2CCN1CCCCC1	170 nM	–
CN(C)CCNC(=O)c1ccc2c3c(c4cc(O)ccc4nc13)NN2CCN1CCCCC1	630 nM	–

Now from value to compound, other results behind:

IC50 (HT-29)	Structure (SMILES)	K app (Nucleic Acid)
600 nM	CN(C)CCCNC(=O)c1ccc2c3c(c4ccccc4nc13)NN2CCN(C)C	–
1800 nM	CN(C)CCCN1Nc2c3cc(O)ccc3nc3c(C(=O)NCCN(C)C)ccc1c23	–
600 nM	CN(C)CCNC(=O)c1ccc2c3c(c4cc(O)ccc4nc13)NN2CCN(C)C	–
190 nM	CN(C)CCNC(=O)c1ccc2c3c(c4ccccc4nc13)NN2CCN1CCCC1	–
910 nM	CN(C)CCNC(=O)c1ccc2c3c(c4cc(N)ccc4nc13)NN2CCN(C)C	–
2300 nM	CN(C)CCCNC(=O)c1ccc2c3c(c4ccccc4nc13)NN2CCCN(C)C	–
300 nM	CN(C)CCN1Nc2c3ccccc3nc3c(C(=O)NCCN)ccc1c23	–
250 nM	CN(C)CCCN1Nc2c3ccccc3nc3c(C(=O)NCCN(C)C)ccc1c23	–
560 nM	CN(C)CCN1Nc2c3ccccc3nc3c(C(=O)NCCNCCO)ccc1c23	–
210 nM	CN(C)CCNC(=O)c1ccc2c3c(c4ccccc4nc13)NN2CCN(C)C	–
410 nM	CCN(CC)CCNC(=O)c1ccc2c3c(c4ccccc4nc13)NN2CCN(CC)CC	–
